Among all 2,500 compounds or so, about 460 (18%) were called active.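 The calls were made as follows: active = mean activation above a cutoff of low control average plus 3 SD from the earlier screen (cut at about 12% in these data); inactive = the rest.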 Only a sample is shown.

The assay can be described thus: compound fluorescence interference without thin filaments, confirmation, artefact control for cardiac RTF calcium sensitizer project, biochemical (AID 504382). The conditions noted are these: IANBD fluorescence interference counterscreen, buffer, EC20 Ca2+; at 7.2 µM; active compounds read high; scaled: EC20 calcium 0, EC100 calcium 100. The essentials:
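Also added: EC20 calcium, 0.472 mM; dosing: single nominal 7.2 µM compound dose, 0.7% DMSO final; timing: 15 min, 25 °C; detection: fluorescence intensity, excitation 480 nm, emission 540 nm; replicates: each compound tested in triplicate wells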
On the technique in general: The purpose of a counterscreen is to sort out artefacts and off-target activity.
For `O=C(c1ccc2c(=O)n3c(nc2c1)CCCCC3)N1CCN(c2cccc(Cl)c2)CC1`, the fluorescence artifact activation is 0.04% (inactive).

With `Cc1nn(-c2ccccc2)c(N2CCCC2)c1/C=C1\N=C(c2ccc(OC(C)C)cc2)OC1=O`, the fluorescence artifact activation is 0.42% (inactive).

As for `Cc1cccc(NC(=O)CN2C(=O)N/C(=C/c3ccc(C)s3)C2=O)c1`, the fluorescence artifact activation was 0.09% (inactive).

Consider `O=c1ccc2c(-c3ccccc3)c3ccc(O)cc3oc-2c1`, for which the fluorescence artifact activation is 12.3% (active).

Turning to `COCCNC(=O)c1c(CS(=O)(=O)c2ccccc2)noc1C(=O)NCc1ccccc1`, the fluorescence artifact activation is -0.04% (inactive).

On to `Cc1nc(-n2[nH]c3c(c2=O)CCCC3)[nH]c(=O)c1Cc1ccccc1`, for which the fluorescence artifact activation is 7.51% (inactive).

With `O=C(NCc1ccco1)/C(=C\c1ccco1)NC(=O)c1ccc(Br)o1`, the fluorescence artifact activation is 24.4% (active).

On to `O=C(CSc1nc2ncc(Br)cc2[nH]1)c1cccc([N+](=O)[O-])c1`, for which the fluorescence artifact activation is 3.54% (inactive).

In the case of `CCN(CC)c1ccc2cc(-c3nnc(-c4ccncc4)o3)c(=O)oc2c1`, the fluorescence artifact activation was 1.48% (inactive).

For `C=CCNc1nc2c(c(=O)[nH]c(=O)n2C)n1CCCc1ccccc1`, the fluorescence artifact activation was -0.06% (inactive).

Consider `Cn1cc(/C=C2\SC(=S)N(NC(=O)c3cccc(Cl)c3)C2=O)c2ccccc21`, for which the fluorescence artifact activation is 17% (active).

Consider `CCn1c(C)c(CCC(=O)O)c(=O)n2nc(-c3ccccc3OC)cc12`, for which the fluorescence artifact activation was 0.2% (inactive).

For the molecule `C=CCOc1ccc(Br)cc1CNCC`, the fluorescence artifact activation is 6.82% (inactive).

Take `NC(=O)NC(Cc1ccccc1)C(=O)NCC1(N2CCCCC2)CCCCC1` (centres undefined): the fluorescence artifact activation was 7.54% (inactive).

Turning to `CC1C2(C)OC(=N)C(C#N)(C(C)O2)C1(C#N)C#N` (centres undefined), the fluorescence artifact activation is 0.64% (inactive).

As for `C#CCN1c2ccccc2Sc2cccnc21`, the fluorescence artifact activation was 0.15% (inactive).

As to `N#Cc1ccccc1OCC(=O)OCC(=O)c1ccc2c(c1)NC(=O)CO2`, the fluorescence artifact activation was 5.5% (inactive).

As for `CCN(CC)c1ccc(-c2sc(Nc3ccccc3)n[n+]2-c2ccc(F)cc2)cc1`, the fluorescence artifact activation is 3.87% (inactive).

Regarding `Cc1cc(Br)ccc1SCC(=O)OCC(=O)Nc1ccccc1C#N`, the fluorescence artifact activation is 0.22% (inactive).

For `NC(=O)c1ccccc1N/C=C/C(=O)c1ccc(Cl)cc1Cl`, the fluorescence artifact activation was 1.35% (inactive).

In the case of `CC(=O)c1cc2c(cc1N/C(=N/S(=O)(=O)c1ccc(Br)cc1)c1ccccc1)OCO2`, the fluorescence artifact activation is 0.13% (inactive).

With `Nc1ccc2nc3c(=O)[nH]c(=S)[nH]c3nc2c1`, the fluorescence artifact activation was 6.07% (inactive).

For `CC(=O)c1ccc(NC(=O)CN2C(=O)/C(=C/C=C/c3ccccc3)SC2=S)cc1`, the fluorescence artifact activation is 0.03% (inactive).

For the molecule `CN(C)c1ccc(/C=C/C(=O)c2cc(Cl)ccc2O)cc1`, the fluorescence artifact activation was 0.19% (inactive).

Turning to `Cc1cc2nc(C3CCCN(C(=O)NCc4ccccc4)C3)[nH]c2cc1C` (centres undefined), the fluorescence artifact activation is 8.15% (inactive).

As to `COc1cc(/C=C2/SC(=S)N(CCC(=O)Nc3ccccc3)C2=O)cc(OC)c1OC`, the fluorescence artifact activation is 0.06% (inactive).

Take `Cn1nc(NC(=O)C2CCC2C(=O)O)c2c(F)cccc21` (centres undefined): the fluorescence artifact activation was 7.56% (inactive).

As for `O/C=c1\ccc2cccc3nc(C(F)(F)F)nc1c23`, the fluorescence artifact activation is 1630% (active).

As for `CCOc1ccc(N2C(=O)CC(SCc3nc4ccccc4[nH]3)C2=O)cc1` (centres undefined), the fluorescence artifact activation was 0.12% (inactive).

Regarding `COc1ccc2c(Cl)c(C(=O)N/N=C3\CCCC(=O)C3)sc2c1`, the fluorescence artifact activation was 16.2% (active).

Regarding `COc1ccc(N/C=C\C(=O)c2ccc(Br)cc2)cc1OC`, the fluorescence artifact activation is 15.4% (active).

On to `CCc1ccc(/C=C2/C(=O)N(C)C(=S)N2CC(=O)OC)s1`, for which the fluorescence artifact activation is 2.56% (inactive).

For the molecule `O=C1NC(=NCc2ccccc2)S/C1=C\c1ccccc1`, the fluorescence artifact activation is 14.6% (active).

For the molecule `CC(C)=CCC/C(C)=C/Cc1c(O)ccc(C(=O)/C=C/c2ccc(O)cc2)c1O`, the fluorescence artifact activation was 177% (active).

In the case of `Nc1c(C(=O)C2CC2)sc2nc(-c3ccccc3)cc(C(F)(F)F)c12`, the fluorescence artifact activation is 8.48% (inactive).

On to `COc1ccc2nc(C)c3cc(C)oc3c2c1`, for which the fluorescence artifact activation is 8.29% (inactive).

Take `COc1ccccc1NC(=O)CC(=O)CSc1nnc(-c2ccc(C)cc2)n1-c1ccccc1`: the fluorescence artifact activation was -0.03% (inactive).

For the molecule `CCc1ccc(C(=O)NNC(=O)c2cccc(N3C(=O)CCC3=O)c2)cc1`, the fluorescence artifact activation is 2.93% (inactive).

With `CCn1cc(/C=C/c2cc[n+](C)cc2)c2ccccc21`, the fluorescence artifact activation was 0.09% (inactive).

Regarding `CC(C)c1ccc(/C=C2\Oc3c(ccc(O)c3CN3CCN(C)CC3)C2=O)cc1`, the fluorescence artifact activation was -0.06% (inactive).

Consider `O=C(CO/N=C/c1ccccc1OC(F)F)NCc1cccs1`, for which the fluorescence artifact activation is 16.6% (active).

Take `CC(=O)C1=C(C)N(Cc2ccccc2)C(=O)N[C@@H]1c1cccc(C(F)(F)F)c1`: the fluorescence artifact activation is -0.08% (inactive).

Consider `CCOC(=O)c1c(-c2ccccc2)csc1NC(=O)/C(C#N)=C\c1ccc(O)c(OC)c1`, for which the fluorescence artifact activation is 0.5% (inactive).

As for `CC(=O)Oc1ccc(NC(=O)Cc2ccccc2)c(C(=O)O)c1`, the fluorescence artifact activation is 4.96% (inactive).

On to `CC1=CC(=C(C#N)C#N)C=C(C)N1Cc1ccc(Cl)cc1`, for which the fluorescence artifact activation is 10.8% (inactive).

For the molecule `O=C(O)c1ccccc1/C=N/NC(=S)NC1CCCCC1`, the fluorescence artifact activation was 0.11% (inactive).

On to `COc1ccc(-c2c(C#N)c(N)nc3sc(C(=O)c4ccccc4)c(N)c23)cc1`, for which the fluorescence artifact activation was 0.01% (inactive).

For `Cc1ccccc1C(=O)NC(=S)NC1CC1`, the fluorescence artifact activation is 0.12% (inactive).

`Cc1ccc(Cn2c(O)c(N=NC(=S)Nc3ccccc3F)c3cc(S(=O)(=O)N4CCOCC4)ccc32)cc1`: the fluorescence artifact activation was 5.72% (inactive).

Regarding `CCCCCCn1c(=O)[nH]c2nc3cc(N)c(C)cc3nc2c1=O`, the fluorescence artifact activation is 45.6% (active).

With `CN1C(=O)NC(c2ccccc2[N+](=O)[O-])C2=C1CCCC2=O` (centres undefined), the fluorescence artifact activation is 0.1% (inactive).

With `CC(C)CC1C(C#N)=C(N)SC(N)=C1C#N`, the fluorescence artifact activation is 0.12% (inactive).

Take `O=C(N/N=C/c1c(O)ccc2ccccc12)c1cccc(C(F)(F)F)c1`: the fluorescence artifact activation was 53.1% (active).

In the case of `O/C(=C\c1nc2ccccc2[nH]1)c1cccs1`, the fluorescence artifact activation was 0% (inactive).

On to `NC(=O)[C@@H]1CCCNc2c(I)cc([N+](=O)[O-])cc2C(=O)N[C@@H](CCC(=O)O)C(=O)N[C@@H](CO)C(=O)N1`, for which the fluorescence artifact activation was 0% (inactive).

As to `Brc1ccc(-c2cn3nc4c(nc3n2)CCCC4)cc1`, the fluorescence artifact activation is 3.81% (inactive).

Consider `COc1ccc(-c2csc(N3CCN(c4cc5c(cc4Cl)nc(-c4ccncc4)n5CCOCCO)CC3)n2)cc1`, for which the fluorescence artifact activation was -0.09% (inactive).

Consider `CCOc1ccc(C(=O)NCC(=O)N2CCC3CCCCC3C2)cc1OCC` (centres undefined), for which the fluorescence artifact activation is 59.4% (active).

With `COc1ccc(/C=C2\SC(=S)N(CCCC(=O)Nc3ccccc3C(=O)O)C2=O)cc1OC`, the fluorescence artifact activation was 5.03% (inactive).

Source of the values: PubChem BioAssay AID504382 (The Scripps Research Institute Molecular Screening Center, 2011).
